Test results reported in ChEMBL document CHEMBL4513216, “Probing the Open Global Health Chemical Diversity Library for Multistage-Active Starting Points for Next-Generation Antimalarials” (ACS Infect Dis, 2020).

Assay: Toxicity liver stage against HepG2, at 10uM
Type: cell-based
Design: test concentration 10 uM, cell line HepG2-A16-CD81EGFP
Details: human, HepG2-A16-CD81EGFP cells; read-out: INHIBITION
Summary of the method: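 Uninfected HepG2-A16-CD81EGFP cells, 3 × 10^3 per well, 1536-well, plated on prespotted compound at 10 μM final, parasite-free screening media added to match infected plates; puromycin 10 μM positive, DMSO 0.5% negative; run in parallel with 48 h PbLuc assay at 37 °C, 5% CO2; viability by CellTiter-Glo luminescence, normalized to controls.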

Compound | cytotoxicity at 10 µM [%]
COc1ccc(-c2n[nH]cc2CN2CCSCC2)c(OC)c1 | 6.4
CC(C)(C)CNC[C@H]1Cn2ccnc2CO1 | -6.17
O=C1CO[C@H]2CN(C3CCOCC3)C[C@H]2N1Cc1ccncc1 | 5.89
COc1ccc(CN2CC[C@H](c3nc4cccc(C(N)=O)c4[nH]3)C2)cc1 | 12.1
CN1Cc2cc(F)ccc2N(CC(C)(C)O)CCC1=O | -2.02
CC(C)(C)CC(=O)N1[C@@H](c2ccco2)[C@@H](CO)C[C@]12CCCCNC2=O | 0.122
CCNC(=O)N1CC2=CC(C)(C)COc3ccc(OC)c(c32)C1 | 8.47
O=C(c1nnn(-c2ccccc2Cl)c1-c1ccccn1)N1CCSCC1 | 4.92
CC(C)CC(=O)N1CCN(c2cc(N(C)C)cnn2)CC1 | 4.17
CS(=O)(=O)NCCn1ccc(-c2cccs2)n1 | 1.43
CC(C)C(=O)N1CCC2(CC1)[C@@H]1CN(C(=O)N(C)C)C[C@@H]1C(=O)N2C | 1.76
O=C(C1CCCCC1)N1C[C@@H]2CCNC[C@@H]21 | 3.47
COc1ccc(C[C@H]2CN(C(=O)c3cscn3)CC[C@@H]2OC)cc1 | 7.71
O=C(C1CCOC1)N1CCC2(CCNCC2)C1 (stereo not given) | 7.62
N#CCC(=O)NCc1nnc2n1CCN(Cc1ccco1)C2 | -139
O=C(c1ccco1)N1CCOCC2(C1)CN(c1ccccn1)C(=O)CO2 (stereo not given) | 3.16
C=C/C=c1\c(=C/C)oc2c(NCc3ccccc3)nc(CC)nc12 | 10.4
O=C(O)c1ccccc1-n1cc(CN2CCC(c3cc[nH]n3)C2)cn1 (stereo not given) | 1.1
O=C1CCCN1CCN1CCC(c2ccn[nH]2)CC1 | 11.3
Cc1nc2n(n1)CC(NCc1nnc(C(C)(C)C)o1)CC2 (stereo not given) | -5.23
CCc1nc(C(=O)N2CCOCC2CC(=O)c2ccccc2)c[nH]1 (stereo not given) | -0.613
Cn1ccc(CN2CCCC(CNS(C)(=O)=O)C2)cc1=O (stereo not given) | 9.31

Compound | cytotoxicity at 10 µM [%]
CC(=O)NCCCSC1CCCN(c2ccccc2Cl)C1=O (stereo not given) | -0.5
CCOc1cc(CNCC2CN(C3CC3)CCO2)ccc1OC (stereo not given) | -5.95
COCc1nccc(C2CCCN(Cc3ccc(C#N)cc3F)C2)n1 (stereo not given) | 27.3
Cc1nn(C)c(C)c1CNCc1cccnc1N1CCOCC1 | -138
O=C(NC1CCCN(c2ccc(OC(F)F)cc2)C1)c1c[nH]nn1 (stereo not given) | 24.8
CC(C)C(C#N)N1CCN(Cc2nccn2CC(F)(F)F)CC1 (stereo not given) | 0.172
COc1ccc(C)c2c1N(C(=O)c1cnc3onc(C)c3c1)CCC2 | -1.67
Cc1ccc(NC(=O)N(CCO)CCO)c(OCc2ccccc2)c1 | 18.4
Cc1nnc(Cn2cc(I)cc(C)c2=O)o1 | 0.0894
CN1C(=O)CCN(C(=O)C2CCCCC2)c2ccccc21 | 20.8
COCCN1CCC(CNC(=O)C2(C#N)CCCCC2)CC1 | -11.1
CS(=O)(=O)CCCNC1(c2cccc(Cl)c2)CCCC1 | 0.245
COC(=O)CCN1CCCC1c1ccccc1Cl (stereo not given) | 19.6
COCC1c2nnn(C)c2CCN1C(=O)COc1ccccc1C (stereo not given) | -100
O=C(NCC1CC1)C1=NOC2(CCN(S(=O)(=O)Cc3ccccc3)C2)C1 (stereo not given) | -2.1
O=C(c1ccc[nH]1)N1CCC2(CC1)CC(Oc1cccnc1)CO2 (stereo not given) | -7.69
Cn1cc(CN2CC[C@H](O)[C@@H]2Cc2ccncc2)cn1 | 3.6
CC(=O)N1CCC2(CCCN(C(=O)c3ccccc3)C2)C1 (stereo not given) | 9.52
Cc1c(C(C)NC2CCOCC2)cnn1-c1ccc(F)cc1F (stereo not given) | -8.87
Cc1cc(C)c2nc(C)cc(C(=O)N3CC(O)CO3)c2c1 (stereo not given) | 16.5
CNS(=O)(=O)CCn1cc(-c2ccc(OC)c(OC)c2)nn1 | 1.9
CCc1nccn1CCC(=O)N1CC[C@@H](c2sccc2C)[C@H](O)C1 | -6.04

Compound | cytotoxicity at 10 µM [%]
C/C=C(\C)CN1C[C@@H](NC(=O)c2ccc(O)c(Cl)c2)C[C@H]1C(=O)NCC | 9.23
CCNC(=O)[C@@H]1C[C@H](NC(=O)c2cncnc2C)CN1Cc1ccsc1 | 2.12
Cc1cc(C(=O)NC2CCCCNC2=O)c(=O)[nH]c1C (stereo not given) | -3.35
CCCc1nc(NC2(COC)CCCC2)c2cnn(C)c2n1 | -1.43
CCn1cnc(NC(=O)N2CCCC(c3ccccc3)CC2)n1 (stereo not given) | 2.7
CC(C)(C)CN1CCCC(O)(CN2CCc3[nH]ncc3C2)C1=O (stereo not given) | -5.14
CN(C)CCNC(=O)c1ccc(OC2CCN(C3CCC3)CC2)c(Cl)c1 | -5.89
COc1ccc(-n2c(SCC(=O)O)nnc2-c2cn[nH]c2)cc1 | -4.59
CCc1cc(N[C@H](C(N)=O)[C@@H](C)CC)n2nccc2n1 | 2.99
CCn1ccc(CN(C)C(=O)CSc2nnc(N)s2)n1 | 3.45
OC1CCN(CCCNc2ncccn2)CC1 | 2.68
CN(C)c1nc2c(c(N3CCC(O)CC3)n1)CN(CC(C)(C)C)CC2 | 7.5
CN(C)C(=O)N1CCC(C(=O)N2CCOC(CC3CCCCC3)C2)CC1 (stereo not given) | 21.3
COc1cccc(CC2(C(=O)O)CCN(c3nccs3)CC2)c1 | -9.59
Fc1ccc(C2(CNCC(F)F)CCOC2)cc1 (stereo not given) | -152
CCN(CC)C(=O)C1CCCN(CC(=O)Nc2c(C)nn(CC)c2C)C1 (stereo not given) | 2.13
Cc1nc(N2CCCC(C)C2)nc2cc(S(C)(=O)=O)ccc12 (stereo not given) | -24.2
CN(CC1COCCO1)c1ncnc2cc(F)ccc12 (stereo not given) | 0.613
Cc1nc(CCNC(=O)C2CC(=O)N(C(C)C)C2)sc1C (stereo not given) | -14
Cc1cccc(N2CCN(C(=O)C3CC4(CCNCC4)CN3)CC2)n1 (stereo not given) | -4.27
O=C(Cc1n[nH]c(-c2cncc(Br)c2)n1)NCc1ccccn1 | -1.39
Cn1cc(-c2ccnc(NCC3CC3)n2)cn1 | -134

Compound | cytotoxicity at 10 µM [%]
Cc1ccc(CN2CCN(CC3CC3)[C@@H]3CS(=O)(=O)C[C@@H]32)cc1C | 25.4
COc1ccc(C2CC(=O)Nc3c2nc2n3CCCC2)cc1OC (stereo not given) | -8.41
Cc1cc(C)nc(N2Cc3cnn(Cc4ccc(F)cc4)c3C2)n1 | 25.2
Cc1nc(C)n(C2CCCN(C(=O)COc3cccc(C#N)c3)C2)n1 (stereo not given) | 1.08
Cc1cccc(-c2nc(C)nn2CC(=O)NC(C)C)c1 | 8.22
Cc1nc(CN2CCCC(NCc3csc(C(C)(C)C)n3)C2)no1 (stereo not given) | 0.238
c1cnn(CC2CCCN2Cc2noc(C3CC3)n2)c1 (stereo not given) | 1.46
CC(NC(=O)CCn1cccn1)c1ccc2c(c1)OCCO2 (stereo not given) | -7.79
CCn1cnnc1C1CCN(C(=O)c2cccc(OC)c2OC)CC1 | -7.96
Cc1nc2cc(O)nn2c(C)c1CCC(=O)NCCc1ccccc1 | -6.65
Cc1cc(NC(=O)CN2CCCCC2Cn2nc(C)nc2C)on1 (stereo not given) | -2.19
COc1cccc(CN(C)C(=O)NCc2c(C)cc(C)[nH]c2=O)c1 | -7.98
Cc1ncsc1C(=O)NC1CCN(CC(N)=O)CC1 | -3.54
Cc1cccc(OCCNC(=O)CN2CCc3cncnc3C2)c1 | -6.65
Cc1cnc2c(S(=O)(=O)N(C)C3CCS(=O)(=O)C3)cccc2c1 (stereo not given) | -5.44
Cc1nc(C)n(CC2CN(Cc3nc4ccccc4n3C)CCO2)n1 (stereo not given) | -4.68
O=C(O)c1cc(S(=O)(=O)Nc2cccc(F)c2F)cc2c1OCCO2 | -3.65
Cc1cc(C(=O)N2CCCN(Cc3nccn3C)CC2)no1 | 0.47
Cc1nccc(C(=O)N2CCCC2c2noc(C(C)C)n2)n1 (stereo not given) | -16.4
CCc1nc(CN(C)C2CCN(CC(=O)N3CCOCC3)C2)no1 (stereo not given) | -5.32
O=C(N1CCCC(n2cncn2)C1)C1(c2ccccc2F)CCCC1 (stereo not given) | -4.24
c1cc(-c2nc(CN3CCc4c(ncn4C4CC4)C3)cs2)cs1 | -4.25

Compound | cytotoxicity at 10 µM [%]
Cc1cc(NC(=O)CN2CCn3c(nnc3C(C)C)C2)n(C)n1 | -5.39
Cc1nc(C2CCCN2CCCS(N)(=O)=O)no1 (stereo not given) | -10.3
COC(=O)c1cc(C(=O)N2CCC(C)CC2)n(-c2ccccc2)n1 | 0.103
Cc1ccc(C(=O)NS(=O)(=O)c2cc(Cl)ccc2Cl)c(=O)[nH]1 | -5.72
CCN(CC1CCOC1)C(=O)Nc1ccc(OC)nc1 (stereo not given) | -4.2
OC(COCc1ccccc1Cl)CN1CC(n2cccn2)C1 (stereo not given) | -7.7
CN1CCOC(CNCc2coc(-c3ccccc3)n2)C1 (stereo not given) | -5.1
Cc1cnn(CC2CCCN2C(=O)CCc2nc3ccccc3[nH]2)c1 (stereo not given) | -12.9
CCOc1ncccc1CNC(=O)Nc1ccc(N(C)C)nc1 | -11.8
CCc1nc(C)c(C(=O)NCCN2CCN(C(C)=O)CC2)s1 | -10.4
CCC(C)[C@H](N)c1nnc(SCC(=O)Nc2cc(C)ccc2C)o1 (stereo not given in full) | -12.7
COc1ccc(CN(Cc2cccnc2)CC2CCCO2)c(OC)c1 (stereo not given) | 1.13
O=C(C1CCC1)N1CCC2(CCCN2CC2CC2)CC1 | -2.45
CN1CCOCC12CCN(C(=O)C1CCC1)CC2 | 0.64
Cc1ccc2c(c1)C(NC(=O)N(C)C)CC21CCN(CC2CC2)CC1 (stereo not given) | 4.44
O=C(c1ccco1)N1CC[C@@H]2CN(C3CCOCC3)CCO[C@@H]2C1 | -112
CN(C)CCO[C@@H]1CC[C@H]2[C@H]1OCCN2C(=O)COc1ccccc1 | -4.84
CN(Cc1ccccn1)C1CCC[C@@H]2CN(CC3CC3)C[C@H]12 (stereo not given in full) | -113
Cc1cccc(N2CCc3ncc(CNS(C)(=O)=O)n3CC2)n1 | 8.39
CCN(C)c1ncnc2c1CCN(Cc1ccc(F)cc1)CC2 | 3.1
O=c1cc(Cn2cncn2)nc2n1CCCN(Cc1ccc(F)cc1)C2 | 4.43
O=C(NCC1CCCCC1)N1C[C@@H]2C[C@H](C(=O)N3CCOCC3)[C@H](C1)O2 | -99.4
